In ChEMBL document CHEMBL4831560, “Design, Synthesis, and Biological Evaluation of APN and AKT Dual-Target Inhibitors” (ACS Med Chem Lett, 2021):
Active and inactive are the calls of the source. No cut-off for these calls is given here.

These molecules were tested against T1, Serine/threonine-protein kinase AKT (Homo sapiens) (UniProt P31751+Q9Y243+P31749) (assay: Inhibition of AKT in human AGS cells assessed as inhibition of GSK3beta phosphorylation incubated for up to 6 hrs by immunoblot analysis). Conditions: dose 2-10 µM, time hrs <=6.
T1 sequence (P31749 whole entry, looked up): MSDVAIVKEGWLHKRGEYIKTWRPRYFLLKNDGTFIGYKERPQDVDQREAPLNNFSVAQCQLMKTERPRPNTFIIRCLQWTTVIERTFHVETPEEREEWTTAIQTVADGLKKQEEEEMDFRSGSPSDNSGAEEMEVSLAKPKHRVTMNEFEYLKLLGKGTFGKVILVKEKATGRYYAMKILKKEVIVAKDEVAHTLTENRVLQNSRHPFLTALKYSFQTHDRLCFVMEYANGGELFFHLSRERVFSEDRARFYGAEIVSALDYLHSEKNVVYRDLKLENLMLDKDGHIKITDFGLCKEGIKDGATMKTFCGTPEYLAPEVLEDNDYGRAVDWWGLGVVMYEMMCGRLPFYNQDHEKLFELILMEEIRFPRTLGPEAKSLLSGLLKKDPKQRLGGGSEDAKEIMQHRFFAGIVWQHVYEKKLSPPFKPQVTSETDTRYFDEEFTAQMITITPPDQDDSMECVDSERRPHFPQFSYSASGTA
T1 sequence (P31751 whole entry, looked up): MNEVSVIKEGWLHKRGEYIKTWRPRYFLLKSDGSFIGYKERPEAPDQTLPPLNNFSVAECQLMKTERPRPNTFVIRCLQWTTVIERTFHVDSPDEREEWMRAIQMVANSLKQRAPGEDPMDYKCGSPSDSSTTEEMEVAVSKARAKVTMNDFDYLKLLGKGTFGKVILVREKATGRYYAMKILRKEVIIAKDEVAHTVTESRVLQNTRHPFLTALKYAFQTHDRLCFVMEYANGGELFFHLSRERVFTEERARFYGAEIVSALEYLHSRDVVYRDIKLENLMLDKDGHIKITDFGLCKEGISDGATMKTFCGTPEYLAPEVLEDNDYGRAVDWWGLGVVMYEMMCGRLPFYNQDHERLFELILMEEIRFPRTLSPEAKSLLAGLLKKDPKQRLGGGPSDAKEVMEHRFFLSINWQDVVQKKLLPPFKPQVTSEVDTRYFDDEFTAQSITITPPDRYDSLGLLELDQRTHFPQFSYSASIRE
T1 sequence (Q9Y243 whole entry, looked up): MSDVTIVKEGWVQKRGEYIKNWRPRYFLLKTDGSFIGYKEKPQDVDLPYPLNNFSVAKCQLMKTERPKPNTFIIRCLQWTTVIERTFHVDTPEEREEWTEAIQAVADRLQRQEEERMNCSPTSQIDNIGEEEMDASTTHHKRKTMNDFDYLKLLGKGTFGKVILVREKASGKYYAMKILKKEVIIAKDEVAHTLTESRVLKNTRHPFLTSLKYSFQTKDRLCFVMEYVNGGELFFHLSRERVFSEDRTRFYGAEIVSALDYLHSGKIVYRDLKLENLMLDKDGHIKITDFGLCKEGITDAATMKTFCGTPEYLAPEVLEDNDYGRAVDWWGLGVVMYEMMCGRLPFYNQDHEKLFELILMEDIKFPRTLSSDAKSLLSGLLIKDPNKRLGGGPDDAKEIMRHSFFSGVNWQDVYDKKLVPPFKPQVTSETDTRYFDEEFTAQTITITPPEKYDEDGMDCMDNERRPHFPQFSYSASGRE
Format: cell-based
Method in brief: (§1)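 Western blot in AGS cells treated with DMSO or compound at 2 or 10 μM for 2 or 6 h. Phospho-GSK3β was probed with β-actin as loading control and blots were quantified. Three independent experiments were run, with Student's two-tailed t test against control.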

Row | inhibition | Structure (SMILES)
1 | Dose-Dependent Effect | CC(C)C[C@@H](NC(=O)C1(N)CCN(c2ncnc3[nH]ccc23)CC1)C(=O)NO

Each molecule was assayed against T2, Aminopeptidase N (Sus scrofa) (UniProt P15145) (assay: Potency index, ratio of bestatin IC50 to test compound IC50 for inhibition of APN in pig kidney microsomes assessed as reduction in p-nitroanilide release using L-leu-p-nitroanilide as substrate incubated for 30 mins by UV absorption based analysis). Conditions: not given.
T2 sequence (whole entry): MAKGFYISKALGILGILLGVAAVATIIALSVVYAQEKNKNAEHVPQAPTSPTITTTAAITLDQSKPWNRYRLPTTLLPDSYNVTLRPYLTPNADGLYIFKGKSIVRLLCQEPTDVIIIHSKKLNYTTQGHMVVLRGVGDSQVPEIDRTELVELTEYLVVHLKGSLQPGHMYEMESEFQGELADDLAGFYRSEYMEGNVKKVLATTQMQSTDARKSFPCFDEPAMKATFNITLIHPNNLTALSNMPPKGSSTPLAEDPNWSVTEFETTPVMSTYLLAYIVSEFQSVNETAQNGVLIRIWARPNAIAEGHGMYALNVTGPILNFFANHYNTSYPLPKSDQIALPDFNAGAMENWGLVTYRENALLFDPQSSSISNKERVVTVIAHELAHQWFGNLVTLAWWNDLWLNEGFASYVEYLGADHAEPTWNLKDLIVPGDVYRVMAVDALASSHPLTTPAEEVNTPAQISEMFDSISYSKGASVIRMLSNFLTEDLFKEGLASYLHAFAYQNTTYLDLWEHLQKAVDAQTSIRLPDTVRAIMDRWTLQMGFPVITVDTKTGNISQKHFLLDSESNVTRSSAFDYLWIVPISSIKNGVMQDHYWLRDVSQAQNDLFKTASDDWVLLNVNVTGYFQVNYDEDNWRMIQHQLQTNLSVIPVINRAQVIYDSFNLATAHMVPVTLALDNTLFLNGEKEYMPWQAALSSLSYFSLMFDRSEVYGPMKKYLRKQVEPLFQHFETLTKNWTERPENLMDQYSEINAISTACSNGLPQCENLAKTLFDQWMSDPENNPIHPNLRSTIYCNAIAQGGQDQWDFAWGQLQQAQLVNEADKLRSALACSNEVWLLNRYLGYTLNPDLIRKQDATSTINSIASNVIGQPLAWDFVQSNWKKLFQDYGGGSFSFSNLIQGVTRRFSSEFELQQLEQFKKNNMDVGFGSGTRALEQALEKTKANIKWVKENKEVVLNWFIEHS

Row | Ratio IC50 | Structure (SMILES)
2 | 70 | CC(C)C[C@@H](NC(=O)C1CCN(c2ncnc3[nH]ccc23)CC1)C(=O)NO

The molecules below were run on NCI-H1975 (assay: Antiproliferative activity against human NCI-H1975 cells assessed as reduction in cell viability incubated for 72 hrs by MTT assay). Conditions: NCI-H1975, 72 h.
Format: functional, cell-based

Row | Structure (SMILES) | IC50 [nM]
3 | NC1(C(=O)N[C@@H](C(=O)NO)c2ccccc2)CCN(c2ncnc3[nH]ccc23)CC1 | 20300
4 | CC(C)C[C@H](NC(=O)[C@@H](O)[C@H](N)Cc1ccccc1)C(=O)O [UBENIMEX] | > 200000

Now from value to molecule:

Row | IC50 [nM] | Structure (SMILES)
5 | 27400 | CC(C)C[C@@H](NC(=O)C1(N)CCN(c2ncnc3[nH]ccc23)CC1)C(=O)NO
6 | 2700 | NC1(C(=O)N[C@@H](CCO)c2ccc(Cl)cc2)CCN(c2nc[nH]c3nccc2-3)CC1 [CAPIVASERTIB]

The molecules below were run on HUVEC (assay: Anti-angiogenic activity against HUVEC cells assessed as inhibition of tubular structure formation at 10 uM […] by Matrigel based phase contrast microscopic analysis). Conditions: Homo sapiens.
Format: functional, cell-based

Row | Structure (SMILES) | Activity
7 | CC(C)C[C@@H](NC(=O)C1(N)CCN(c2ncnc3[nH]ccc23)CC1)C(=O)NO | Active
8 | NC1(C(=O)N[C@@H](C(=O)NO)c2ccccc2)CCN(c2ncnc3[nH]ccc23)CC1 | Active
9 | NC1(C(=O)N[C@@H](CCO)c2ccc(Cl)cc2)CCN(c2nc[nH]c3nccc2-3)CC1 [CAPIVASERTIB] | inactive
10 | CC(C)C[C@H](NC(=O)[C@@H](O)[C@H](N)Cc1ccccc1)C(=O)O [UBENIMEX] | Active
11 | COc1ccc(Cn2ccc3ccc(C(=O)NO)cc32)cc1 | inactive

These molecules were tested against T1, Serine/threonine-protein kinase AKT (Homo sapiens) (assay: Inhibition of AKT in human AGS cells assessed as inhibition of GSK3beta phosphorylation up to 10 uM by immunoblot analysis). Conditions: dose microM <=10, time 2-6 hrs, TDE = time-dependent effect.
Format: cell-based
Method in brief: as §1

Row | inhibition | Structure (SMILES)
12 | Tde | CC(C)C[C@@H](NC(=O)C1(N)CCN(c2ncnc3[nH]ccc23)CC1)C(=O)NO

What follows are molecules tested against T3, Aminopeptidase N (Sus scrofa, UniProt P15145) (assay: Inhibition of APN in pig kidney microsomes assessed as reduction in p-nitroanilide release using L-leu-p-nitroanilide as substrate incubated for 30 mins by UV absorption based analysis). Conditions: not given.
T3 sequence (P15145 whole entry): T2 sequence (whole entry)

Row | Structure (SMILES) | IC50 [nM]
13 | O=C(NO)[C@H](NC(=O)N1CCN(c2ncnc3[nH]ccc23)CC1)c1ccccc1 | 1040
14 | CC(C)[C@H](NC(=O)C1(N)CCN(c2ncnc3[nH]ccc23)CC1)C(=O)NO | 140000
15 | NC1(C(=O)N[C@@H](C(=O)NO)c2ccccc2)CCN(c2ncnc3[nH]ccc23)CC1 | 960
16 | O=C(N[C@@H](C(=O)NO)c1ccccc1)C1CCN(c2ncnc3[nH]ccc23)CC1 | 390
17 | NC1(C(=O)N[C@@H](Cc2c[nH]c3ccccc23)C(=O)NO)CCN(c2ncnc3[nH]ccc23)CC1 | 127000
18 | CC(C)C[C@@H](NC(=O)NC1CCN(c2ncnc3[nH]ccc23)CC1)C(=O)NO | 710
19 | CC(C)C[C@@H](NC(=O)N1CCN(c2ncnc3[nH]ccc23)CC1)C(=O)NO | 210
20 | O=C(NO)[C@@H](Cc1ccccc1)NC(=O)N1CCN(c2ncnc3[nH]ccc23)CC1 | 260
21 | NC1(C(=O)N[C@H](Cc2c[nH]c3ccccc23)C(=O)NO)CCN(c2ncnc3[nH]ccc23)CC1 | 4160
22 | O=C(NC1CCN(c2ncnc3[nH]ccc23)CC1)N[C@@H](C(=O)NO)c1ccccc1 | 5400
23 | CC(C)[C@@H](NC(=O)C1(N)CCN(c2ncnc3[nH]ccc23)CC1)C(=O)NO | 470
24 | NC1(C(=O)N[C@H](C(=O)NO)c2ccccc2)CCN(c2ncnc3[nH]ccc23)CC1 | 1490

Results, then the molecule that gave them:

Row | IC50 [nM] | Structure (SMILES)
25 | 210 | CC(C)C[C@@H](NC(=O)C1(N)CCN(c2ncnc3[nH]ccc23)CC1)C(=O)NO
26 | 50 | CC(C)C[C@@H](NC(=O)C1CCN(c2ncnc3[nH]ccc23)CC1)C(=O)NO
27 | 900 | O=C(NC1CCN(c2ncnc3[nH]ccc23)CC1)N[C@H](Cc1ccccc1)C(=O)NO
28 | 32400 | CC(C)C[C@H](NC(=O)C1(N)CCN(c2ncnc3[nH]ccc23)CC1)C(=O)NO
29 | 159000 | NC1(C(=O)N[C@@H](Cc2ccccc2)C(=O)NO)CCN(c2ncnc3[nH]ccc23)CC1
30 | 670 | NC1(C(=O)N[C@H](Cc2ccccc2)C(=O)NO)CCN(c2ncnc3[nH]ccc23)CC1
31 | 710 | O=C(N[C@H](Cc1ccccc1)C(=O)NO)C1CCN(c2ncnc3[nH]ccc23)CC1

Each molecule was assayed against T4, RAC-alpha serine/threonine-protein kinase (Homo sapiens, UniProt P31749). Conditions: dose 200.0 nM, time 40.0 min.
T4 sequence (P31749 whole entry): as the sequence (P31749 whole entry, looked up) above

Row | Structure (SMILES) | inhibition [%]
32 | CC(C)[C@H](NC(=O)C1(N)CCN(c2ncnc3[nH]ccc23)CC1)C(=O)NO | 5
33 | NC1(C(=O)N[C@@H](C(=O)NO)c2ccccc2)CCN(c2ncnc3[nH]ccc23)CC1 | 60
34 | NC1(C(=O)N[C@@H](Cc2c[nH]c3ccccc23)C(=O)NO)CCN(c2ncnc3[nH]ccc23)CC1 | 5
35 | CC(C)C[C@@H](NC(=O)NC1CCN(c2ncnc3[nH]ccc23)CC1)C(=O)NO | 4
36 | CC(C)C[C@@H](NC(=O)N1CCN(c2ncnc3[nH]ccc23)CC1)C(=O)NO | 29
37 | O=C(NO)[C@@H](Cc1ccccc1)NC(=O)N1CCN(c2ncnc3[nH]ccc23)CC1 | 11
38 | NC1(C(=O)N[C@H](Cc2c[nH]c3ccccc23)C(=O)NO)CCN(c2ncnc3[nH]ccc23)CC1 | 3
39 | CC(C)[C@@H](NC(=O)C1(N)CCN(c2ncnc3[nH]ccc23)CC1)C(=O)NO | 6
40 | NC1(C(=O)N[C@H](C(=O)NO)c2ccccc2)CCN(c2ncnc3[nH]ccc23)CC1 | 35

Next, values leading:

Row | inhibition [%] | Structure (SMILES)
41 | 43 | CC(C)C[C@@H](NC(=O)C1(N)CCN(c2ncnc3[nH]ccc23)CC1)C(=O)NO
42 | 2 | CC(C)C[C@@H](NC(=O)C1CCN(c2ncnc3[nH]ccc23)CC1)C(=O)NO
43 | 7 | O=C(NC1CCN(c2ncnc3[nH]ccc23)CC1)N[C@H](Cc1ccccc1)C(=O)NO
44 | 7 | CC(C)C[C@H](NC(=O)C1(N)CCN(c2ncnc3[nH]ccc23)CC1)C(=O)NO
45 | 2 | NC1(C(=O)N[C@@H](Cc2ccccc2)C(=O)NO)CCN(c2ncnc3[nH]ccc23)CC1
46 | 21 | NC1(C(=O)N[C@H](Cc2ccccc2)C(=O)NO)CCN(c2ncnc3[nH]ccc23)CC1
47 | 7 | O=C(N[C@H](Cc1ccccc1)C(=O)NO)C1CCN(c2ncnc3[nH]ccc23)CC1

What follows are molecules tested on AGS (assay: Antiproliferative activity against human AGS cells assessed as reduction in cell viability incubated for 72 hrs by MTT assay). Conditions: not given.
Format: functional, cell-based

Row | Structure (SMILES) | IC50 [nM]
48 | NC1(C(=O)N[C@@H](C(=O)NO)c2ccccc2)CCN(c2ncnc3[nH]ccc23)CC1 | 30700
49 | CC(C)C[C@H](NC(=O)[C@@H](O)[C@H](N)Cc1ccccc1)C(=O)O [UBENIMEX] | > 200000

Now from value to molecule:

Row | IC50 [nM] | Structure (SMILES)
50 | 52400 | CC(C)C[C@@H](NC(=O)C1(N)CCN(c2ncnc3[nH]ccc23)CC1)C(=O)NO
51 | 9600 | NC1(C(=O)N[C@@H](CCO)c2ccc(Cl)cc2)CCN(c2nc[nH]c3nccc2-3)CC1 [CAPIVASERTIB]

The molecules below were run against T4, RAC-alpha serine/threonine-protein kinase (assay: Inhibition of AKT1 (unknown origin) incubated for 40 mins in presence of ATP by Kinase-Glo reagent based luminescence analysis). Conditions: not given.

Row | IC50 [nM] | Structure (SMILES)
52 | 270 | CC(C)C[C@@H](NC(=O)C1(N)CCN(c2ncnc3[nH]ccc23)CC1)C(=O)NO
53 | 121 | NC1(C(=O)N[C@@H](C(=O)NO)c2ccccc2)CCN(c2ncnc3[nH]ccc23)CC1

The molecules below were run on MCF7 (assay: Antiproliferative activity against human MCF7 cells assessed as reduction in cell viability incubated for 72 hrs by MTT assay). Conditions: MCF7, 72 h.
Format: functional, cell-based

Row | Structure (SMILES) | IC50 [nM]
54 | NC1(C(=O)N[C@@H](C(=O)NO)c2ccccc2)CCN(c2ncnc3[nH]ccc23)CC1 | 24800
55 | CC(C)C[C@H](NC(=O)[C@@H](O)[C@H](N)Cc1ccccc1)C(=O)O [UBENIMEX] | > 200000

The remaining lines, values ahead:

Row | IC50 [nM] | Structure (SMILES)
56 | 32700 | CC(C)C[C@@H](NC(=O)C1(N)CCN(c2ncnc3[nH]ccc23)CC1)C(=O)NO
57 | 4200 | NC1(C(=O)N[C@@H](CCO)c2ccc(Cl)cc2)CCN(c2nc[nH]c3nccc2-3)CC1 [CAPIVASERTIB]
